Laboratory results published in ChEMBL document CHEMBL1134584 (J Med Chem, 2001).

Legend:
[1] = biological target: T1, Somatostatin receptor type 3 (Homo sapiens, UniProt P32745); assay: Inhibition of [125 I -Tyr]SRIF-14 binding to membranes isolated from CHO-K1 cells expressing cloned human SRIF receptor (sst-3) subtype; assay type: cell membranes
[2] = biological target: T1, Somatostatin receptor type 3; assay: Inhibitory concentration required to inhibit SRIF-14 induced reduction of cAMP in CHO-K1 cells expressing the human sst3 receptor.; assay type: functional, cell-based
[3] = biological target: Somatostatin receptor type 1 (Homo sapiens, UniProt P30872); assay: Inhibition of [125 I -Tyr]SRIF-14 binding to membranes isolated from CHO-K1 cells expressing cloned human SRIF receptor (sst-1) subtype; assay type: cell membranes
Sequence of Somatostatin receptor type 1 (P30872 whole entry): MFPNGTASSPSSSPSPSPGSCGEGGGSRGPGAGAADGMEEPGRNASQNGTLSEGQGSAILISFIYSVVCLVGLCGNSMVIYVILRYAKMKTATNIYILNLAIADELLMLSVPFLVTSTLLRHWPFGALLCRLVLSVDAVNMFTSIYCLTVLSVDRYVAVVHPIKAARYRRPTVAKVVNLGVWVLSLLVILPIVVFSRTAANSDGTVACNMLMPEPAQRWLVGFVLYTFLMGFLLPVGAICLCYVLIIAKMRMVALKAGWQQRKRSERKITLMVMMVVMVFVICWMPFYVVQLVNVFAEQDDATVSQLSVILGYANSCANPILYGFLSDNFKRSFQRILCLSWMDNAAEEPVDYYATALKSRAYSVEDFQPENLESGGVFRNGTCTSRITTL

[4] = biological target: Somatostatin receptor type 5 (Homo sapiens, UniProt P35346); assay: Inhibition of [125 I -Tyr]SRIF-14 binding to membranes isolated from CHO-K1 cells expressing cloned human SRIF receptor (sst-5) subtype; assay type: cell membranes
Sequence of Somatostatin receptor type 5 (P35346 whole entry): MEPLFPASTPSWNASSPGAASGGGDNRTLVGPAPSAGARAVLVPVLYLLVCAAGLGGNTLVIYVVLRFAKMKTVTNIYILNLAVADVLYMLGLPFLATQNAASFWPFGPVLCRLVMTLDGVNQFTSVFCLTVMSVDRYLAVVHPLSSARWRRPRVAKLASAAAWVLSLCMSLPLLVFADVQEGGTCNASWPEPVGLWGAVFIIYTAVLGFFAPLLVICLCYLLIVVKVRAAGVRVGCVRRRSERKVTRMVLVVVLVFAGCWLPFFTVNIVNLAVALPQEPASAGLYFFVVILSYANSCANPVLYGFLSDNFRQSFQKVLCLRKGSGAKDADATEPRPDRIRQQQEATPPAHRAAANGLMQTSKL

[5] = biological target: Somatostatin receptor type 4 (Homo sapiens, UniProt P31391); assay: Inhibition of [125 I -Tyr]SRIF-14 binding to membranes isolated from CHO-K1 cells expressing cloned human SRIF receptor (sst-4) subtype; assay type: cell membranes
Sequence of Somatostatin receptor type 4 (P31391 whole entry): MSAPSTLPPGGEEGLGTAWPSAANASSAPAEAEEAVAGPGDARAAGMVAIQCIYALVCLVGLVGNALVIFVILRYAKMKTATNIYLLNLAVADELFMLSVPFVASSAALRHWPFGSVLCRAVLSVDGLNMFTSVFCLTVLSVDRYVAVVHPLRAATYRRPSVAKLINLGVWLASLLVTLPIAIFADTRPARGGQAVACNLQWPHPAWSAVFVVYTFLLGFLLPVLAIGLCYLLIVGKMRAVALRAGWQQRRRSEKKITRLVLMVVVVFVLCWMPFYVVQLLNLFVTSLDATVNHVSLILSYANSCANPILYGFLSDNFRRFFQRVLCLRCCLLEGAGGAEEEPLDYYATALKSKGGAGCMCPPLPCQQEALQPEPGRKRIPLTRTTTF

[6] = biological target: T2, Somatostatin receptor type 2 (Homo sapiens, UniProt P30874); assay: Inhibition of [125 I -Tyr]SRIF-14 binding to membranes isolated from CHO-K1 cells expressing cloned human SRIF receptor (sst-2) subtype; assay type: cell membranes
T2 sequence (P30874 whole entry): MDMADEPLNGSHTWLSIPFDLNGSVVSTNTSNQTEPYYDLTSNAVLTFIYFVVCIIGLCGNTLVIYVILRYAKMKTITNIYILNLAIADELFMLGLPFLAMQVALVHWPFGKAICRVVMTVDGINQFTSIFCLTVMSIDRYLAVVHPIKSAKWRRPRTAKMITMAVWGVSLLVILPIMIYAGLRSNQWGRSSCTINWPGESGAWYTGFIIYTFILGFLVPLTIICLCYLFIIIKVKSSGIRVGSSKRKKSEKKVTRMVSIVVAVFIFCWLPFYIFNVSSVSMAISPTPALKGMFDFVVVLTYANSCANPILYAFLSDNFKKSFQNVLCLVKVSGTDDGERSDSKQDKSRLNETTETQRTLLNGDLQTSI

[7] = biological target: T2, Somatostatin receptor type 2; assay: Inhibition of [125 I -Tyr]SRIF-14 binding to membranes isolated from CHO-K1 cells expressing each of the cloned human SRIF receptor (sst-2) subtypes; assay type: cell membranes
Procedure, shortened: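 Stable CHO-K1 clones transfected with human receptor cDNA in pCMV5. Membranes prepared from these cells, 10-20 µg protein/well, incubated with 0.05-0.1 nM [125I-Tyr11]SRIF-14 in 50 mM HEPES pH 7.4, 0.2% BSA, 5 mM MgCl2 plus protease inhibitors, 50-90 min at 37 °C depending on subtype. GF/C filtration, then counting. Nonspecific binding defined with 0.1 µM SRIF-14. Ki obtained by nonlinear regression.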

T1 sequence (P32745 whole entry): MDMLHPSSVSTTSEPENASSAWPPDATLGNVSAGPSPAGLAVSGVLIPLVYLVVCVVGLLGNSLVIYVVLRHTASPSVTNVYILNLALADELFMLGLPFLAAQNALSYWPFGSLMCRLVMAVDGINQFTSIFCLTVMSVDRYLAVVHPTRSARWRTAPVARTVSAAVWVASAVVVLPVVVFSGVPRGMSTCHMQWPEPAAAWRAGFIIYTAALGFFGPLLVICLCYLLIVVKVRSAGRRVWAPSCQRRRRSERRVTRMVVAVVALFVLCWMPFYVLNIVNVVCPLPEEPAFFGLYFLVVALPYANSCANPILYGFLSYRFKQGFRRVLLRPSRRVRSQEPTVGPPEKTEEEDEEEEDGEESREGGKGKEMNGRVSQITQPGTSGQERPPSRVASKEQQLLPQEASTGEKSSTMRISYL

`CCCCC1(CCCC)N[C@H](c2nc(-c3ccccc3)c[nH]2)Cc2c1[nH]c1ccccc21` [listing 1 of 2 here] showed a Ki [1] of 0.79 nM.
`CN(C)c1ccc(C2N[C@H](c3nc(-c4ccccc4)c[nH]3)Cc3c2[nH]c2ccccc32)cc1` (some centres undefined) was tested, and the Ki [1] was 33 nM.
`CCCCC1(CCCC)N[C@H](c2nc(-c3ccccc3)c(-c3ccccc3)[nH]2)Cc2c1[nH]c1ccccc21` gave a Ki [1] of 5500 nM.
`CCCCCC1N[C@H](c2nc(-c3ccccc3)c[nH]2)Cc2c1[nH]c1ccccc21` (some centres undefined) was tested, and the Ki [1] was 11 nM.
Molecule `CCCCC1(CCCC)NC(c2nc(-c3ccccc3)c[nH]2)Cc2c1[nH]c1ccc(Cl)cc21` (centres undefined) has an IC50 [2] of 43 nM and a Ki [1] of 3.4 nM.
For `CC(=O)N1CCC2(CC1)N[C@@H](c1nc(-c3ccccc3)c[nH]1)Cc1c2[nH]c2ccccc12`, the Ki [1] was 71 nM.
In the case of `CCCCC1(CCCC)N[C@@H](c2nc(-c3ccccc3)cs2)Cc2c1[nH]c1ccccc21`, the Ki [1] is reported as 3800 nM.
Molecule `CCC1(CC)N[C@H](c2nc(-c3ccccc3)c[nH]2)Cc2c1[nH]c1ccccc21` has a Ki [1] of 11 nM.
Molecule `c1ccc(-c2c[nH]c([C@@H]3Cc4c([nH]c5ccccc45)C(c4ccncc4)N3)n2)cc1` (some centres undefined) has a Ki [1] of 320 nM.
`COc1ccc(C2N[C@H](c3nc(-c4ccccc4)c[nH]3)Cc3c2[nH]c2ccccc32)cc1` (some centres undefined) gave a Ki [1] of 60 nM.
In the case of `CCCCC1(CCCC)N[C@@H](c2nc(-c3ccccc3)c[nH]2)Cc2c1sc1ccccc21`, the Ki [1] is reported as 430 nM.
Work on `CCCCC1(CCCC)NC(c2nc(-c3ccccc3)c[nH]2)Cc2c1[nH]c1ccc(OCc3ccccc3)cc21` (centres undefined) yielded a Ki [1] of 17 nM.
Work on `c1ccc(-c2c[nH]c(C3Cc4c([nH]c5ccccc45)C(C4CCCCC4)N3)n2)cc1` (centres undefined) yielded a Ki [3] of 1800 nM, a Ki [4] greater than 10000 nM and a Ki [5] greater than 10000 nM. It also gave a Ki [6] greater than 10000 nM.
`c1ccc(-c2c[nH]c([C@@H]3Cc4c([nH]c5ccccc45)C4(Cc5ccccc5C4)N3)n2)cc1` gave a Ki [1] of 13 nM.
`c1ccc(-c2c[nH]c(-c3cc4c([nH]c5ccccc54)c(C4CCCCC4)n3)n2)cc1` showed a Ki [1] of 750 nM.
`CCCCCC1(CCCCC)N[C@H](c2nc(-c3ccccc3)c[nH]2)Cc2c1[nH]c1ccccc21` showed a Ki [3] greater than 10000 nM, a Ki [4] greater than 10000 nM and a Ki [5] greater than 10000 nM. For the same molecule, the Ki [6] was greater than 10000 nM, the IC50 [2] was 0.84 nM and the Ki [1] was 0.92 nM.
For `C[C@@H](c1c[nH]c2ccccc12)[C@@H](NC(=O)N1CCC(n2c(=O)[nH]c3ccccc32)CC1)C(=O)N[C@@H](CCCCN)C(=O)OC(C)(C)C`, the Ki [7] was 0.01 nM.
`CCCCCCC1(CCCCCC)N[C@H](c2nc(-c3ccccc3)c[nH]2)Cc2c1[nH]c1ccccc21` was tested, and the Ki [1] was 28 nM.
In the case of `c1ccc(-c2c[nH]c([C@@H]3Cc4c([nH]c5ccccc45)C4(N3)C3CC5CC(C3)CC4C5)n2)cc1` (some centres undefined), the Ki [1] is reported as 84 nM.
For `CCCCC1(CCCC)N[C@@H](c2nc(-c3ccccc3)c[nH]2)Cc2c1[nH]c1ccccc21`, the Ki [3] was 3700 nM, the Ki [4] was 2200 nM and the Ki [5] was 7100 nM. The Ki [6] was greater than 10000 nM, the IC50 [2] was 2.7 nM and the Ki [1] was 0.64 nM.
Molecule `CCCCCC1(CCCCC)NC(c2nc(-c3ccccc3)c[nH]2)Cc2c1[nH]c1ccc(C)cc21` (centres undefined) has an IC50 [2] of 450 nM and a Ki [1] of 6.9 nM.
In the case of `CCCCC1(CCCC)N[C@H](c2nc(-c3ccccc3)c[nH]2)Cc2c1[nH]c1ccccc21` [listing 2 of 2 here], the Ki [3] is reported as greater than 10000 nM, the Ki [4] is reported as 3700 nM and the Ki [5] is reported as 9800 nM. The Ki [6] was greater than 10000 nM, the IC50 [2] was 6.8 nM and the Ki [1] was 3.4 nM.
`CC1(C2CCCCC2)N[C@H](c2nc(-c3ccccc3)c[nH]2)Cc2c1[nH]c1ccccc21` (some centres undefined) was tested, and the Ki [3] was 4400 nM, the Ki [4] was greater than 10000 nM and the Ki [5] was greater than 10000 nM. The Ki [6] was greater than 10000 nM, the IC50 [2] was 5.4 nM and the Ki [1] was 0.9 nM.
Molecule `O=[N+]([O-])c1ccccc1C1N[C@H](c2nc(-c3ccccc3)c[nH]2)Cc2c1[nH]c1ccccc21` (some centres undefined) has a Ki [1] of 200 nM.
